Measured values collected from several papers.
Protocols differ between the studies behind these lines.
Target: Mitogen-activated protein kinase kinase kinase 7 (MAP3K7, Homo sapiens, UniProt O43318)
Sequence (O43318 1-606, as in one of the studies): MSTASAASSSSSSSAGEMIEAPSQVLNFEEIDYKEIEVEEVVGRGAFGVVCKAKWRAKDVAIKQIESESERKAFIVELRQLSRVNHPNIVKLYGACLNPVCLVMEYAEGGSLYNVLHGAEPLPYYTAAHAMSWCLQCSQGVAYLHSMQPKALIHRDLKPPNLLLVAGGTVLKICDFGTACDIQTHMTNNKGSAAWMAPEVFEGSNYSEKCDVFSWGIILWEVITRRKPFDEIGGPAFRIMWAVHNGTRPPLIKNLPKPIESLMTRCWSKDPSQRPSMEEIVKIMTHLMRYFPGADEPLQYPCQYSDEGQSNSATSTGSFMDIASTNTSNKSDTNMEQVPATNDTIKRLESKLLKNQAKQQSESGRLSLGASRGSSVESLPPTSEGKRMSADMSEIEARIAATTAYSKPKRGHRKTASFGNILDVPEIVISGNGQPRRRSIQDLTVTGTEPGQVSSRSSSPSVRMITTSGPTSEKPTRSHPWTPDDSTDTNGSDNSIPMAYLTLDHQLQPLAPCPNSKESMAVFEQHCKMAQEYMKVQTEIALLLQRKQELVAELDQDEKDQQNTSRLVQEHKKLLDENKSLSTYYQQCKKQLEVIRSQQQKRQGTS

Cc1noc([C@H]2C[C@@H](c3ccc(C(F)(F)F)cc3)CN(C(=O)N3CCS(=O)(=O)C3)C2)n1  remaining binding (cell-free assay, competition with immobilised ligand; 1 µM): 100%
COc1cnc(Nc2cccc(S(N)(=O)=O)c2)nc1N1CCN(c2ccccc2)C(=O)C1  remaining binding (binding, competition with immobilised ligand; 1 µM): 74%
Cc1cnc(Nc2ccc(C(=O)N3CCC(N4CCCC4)CC3)cc2)nc1-c1cc2ccccc2s1  remaining binding (binding, competition with immobilised ligand; 1 µM): 7.3%
Cc1cnn2ncc(-c3ccnc(N(C)C)n3)c2c1  remaining binding (binding; 1 µM): 77%
Cn1nc(C(=O)NCc2ccc(C(=O)O)cc2)cc1-c1ccc2[nH]ccc2c1  remaining binding (cell-free assay, competition with immobilised ligand; 0.1 µM): 95%
O=C(NCC1CCOCC1)c1n[nH]cc1NC(=O)c1c(F)cccc1F  remaining binding (binding, competition with immobilised ligand; 1 µM): 73%
C[C@@H]1CCN(c2nccc(-c3cnn4ncccc34)n2)C1  remaining binding (binding; 1 µM): 81%
COc1ncc2cc3ccccc3nc2c1C#N  remaining binding (cell-free assay, competition with immobilised ligand; 5 µM): 92%
O=C(c1ccc(Nc2nccc(-c3cc4ccccc4s3)n2)cc1)N1CCC(N2CCCC2)CC1  remaining binding (binding, competition with immobilised ligand; 1 µM): 7.2%
CN(CCCC(F)(F)F)c1nccc(-c2cnn3ncccc23)n1  remaining binding (binding; 1 µM): 85%
O=C(NCCCN1CCOCC1)c1ccc(Nc2ncc(Cl)c(-c3ccc(Cl)s3)n2)cc1  remaining binding (binding, competition with immobilised ligand; 1 µM): 4.5%
CNC(=O)[C@@H]1CC[C@@H](n2c(-c3ccc4cnccc4c3)nc3ccc(C(=O)NCc4cccc(C(N)=O)c4)cc32)C1  remaining binding (binding, competition with immobilised ligand; 1 µM): 100%
C[C@@H](c1cccc(C#N)c1)n1cc(Cl)cc(C(N)=O)c1=N  remaining binding (cell-free assay, competition with immobilised ligand; 1 µM): 100%
CN(c1nccc(-c2cnn3ncccc23)n1)C1CC1  remaining binding (binding; 1 µM): 82%
NS(=O)(=O)c1cc(NC(=O)C2(c3ccccc3Cl)CC2)ccc1Oc1cccc(Cl)c1  remaining binding (cell-free assay, competition with immobilised ligand; 1 µM): 98%
Nc1ncc2c(n1)-c1c([nH]c3ccc(C#CC4CC4)cc13)CCCC2  remaining binding (binding, competition with immobilised ligand; 1 µM): 89%
COc1ccnn2ncc(-c3ccnc(N(C)C)n3)c12  remaining binding (binding; 1 µM): 75%
FC(F)(F)Oc1cccc(-c2cnc3ccc(-c4ccncc4)nn23)c1  remaining binding (binding, competition with immobilised ligand; 5 µM): 34%
COc1cc(-c2cn(C3CCc4ccccc4N(CC(F)(F)F)C3=O)nn2)ccc1-n1ccc(C)n1 (stereo not shown)  remaining binding (cell-free assay, competition with immobilised ligand; 1 µM): 86%
CN(C)c1ncc(F)c(-c2cnn3ncccc23)n1  remaining binding (binding; 1 µM): 98%
CC(C)(O)c1cncc(-c2nc3ccc(F)cc3n2C2CC2)c1  remaining binding (cell-free assay, competition with immobilised ligand; 1 µM): 100%
C[C@@H](c1ccc(-n2cnc3c(N)ncnc32)cc1)N1CCc2nn(C)c(Cc3ccccc3)c2C1=O  remaining binding (binding, competition with immobilised ligand; 0.1 µM): 32%
